Key:
SUNE1 = assay: Cytotoxicity against human SUNE1 cells after 48 hrs by MTT assay; format: functional, cell-based; settings: SUNE1, 48 h
Method in brief: (§1)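 Growth inhibition in nasopharyngeal carcinoma lines (CNE1, CNE2, HONE-1, SUNE-1) and HT-29 colon cells. IC50 values are the mean ± SD of three experiments, with cisplatin as positive control.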

HONE1 cell line [1] = assay: Cytotoxicity against human HONE1 cells after 48 hrs by MTT assay; format: functional, cell-based; settings: HONE1, 48 h; method in brief: as §1
CNE-2 = assay: Cytotoxicity against human CNE2 cells after 48 hrs by MTT assay; format: functional, cell-based; settings: CNE-2, 48 h; method in brief: as §1
HT-29 = assay: Cytotoxicity against human HT-29 cells after 48 hrs by MTT assay; format: functional, cell-based; settings: HT-29, 48 h; method in brief: as §1
CNE = assay: Cytotoxicity against human CNE1 cells after 48 hrs by MTT assay; format: functional, cell-based; method in brief: as §1
HONE1 cell line [2] = assay: Induction of apoptosis in human HONE1 cells assessed as late apoptotic cells at 10 uM after 48 hrs by Annexin V-FITC/propidium iodide staining based flow cytometry (reference value: 0.37%); format: functional
HONE1 cell line [3] = assay: Induction of apoptosis in human HONE1 cells assessed as live cells at 10 uM after 48 hrs by Annexin V-FITC/propidium iodide staining based flow cytometry (reference value: 96.16%); format: functional
HONE1 cell line [4] = assay: Induction of apoptosis in human HONE1 cells assessed as necrotic cells at 10 uM after 48 hrs by Annexin V-FITC/propidium iodide staining based flow cytometry (reference value: 0.23%); format: functional
HONE1 cell line [5] = assay: Cell cycle arrest in human HONE1 cells assessed as accumulation at G0/G1 phase at 10 uM after 48 hrs by propidium iodide staining based flow cytometry (reference value: 55%); format: functional
HONE1 cell line [6] = assay: Induction of apoptosis in human HONE1 cells assessed as early apoptotic cells at 10 uM after 48 hrs by Annexin V-FITC/propidium iodide staining based flow cytometry (reference value: 3.24%); format: functional
HONE1 cell line [7] = assay: Induction of apoptosis in human HONE1 cells assessed as live cells at 1 uM after 48 hrs by Annexin V-FITC/propidium iodide staining based flow cytometry (reference value: 96.16%); format: functional
HONE1 cell line [8] = assay: Cell cycle arrest in human HONE1 cells assessed as accumulation at G0/G1 phase at 20 uM after 48 hrs by propidium iodide staining based flow cytometry (reference value: 55%); format: functional
HONE1 cell line [9] = assay: Induction of apoptosis in human HONE1 cells assessed as late apoptotic cells at 20 uM after 48 hrs by Annexin V-FITC/propidium iodide staining based flow cytometry (reference value: 0.37%); format: functional
HONE1 cell line [10] = assay: Induction of apoptosis in human HONE1 cells assessed as live cells at 5 uM after 48 hrs by Annexin V-FITC/propidium iodide staining based flow cytometry (reference value: 96.16%); format: functional
HONE1 cell line [11] = assay: Cell cycle arrest in human HONE1 cells assessed as accumulation at G2/M phase at 5 uM after 48 hrs by propidium iodide staining based flow cytometry (reference value: 0.3%); format: functional
HONE1 cell line [12] = assay: Cell cycle arrest in human HONE1 cells assessed as accumulation at G0/G1 phase at 3 uM after 48 hrs by propidium iodide staining based flow cytometry (reference value: 55%); format: functional
HONE1 cell line [13] = assay: Induction of apoptosis in human HONE1 cells assessed as necrotic cells at 20 uM after 48 hrs by Annexin V-FITC/propidium iodide staining based flow cytometry (reference value: 0.23%); format: functional
HONE1 cell line [14] = assay: Induction of apoptosis in human HONE1 cells assessed as necrotic cells at 3 uM after 48 hrs by Annexin V-FITC/propidium iodide staining based flow cytometry (reference value: 0.23%); format: functional
HONE1 cell line [15] = assay: Cell cycle arrest in human HONE1 cells assessed as accumulation at G2/M phase at 20 uM after 48 hrs by propidium iodide staining based flow cytometry (reference value: 0.3%); format: functional
HONE1 cell line [16] = assay: Induction of apoptosis in human HONE1 cells assessed as necrotic cells at 1 uM after 48 hrs by Annexin V-FITC/propidium iodide staining based flow cytometry (reference value: 0.23%); format: functional
HONE1 cell line [17] = assay: Cell cycle arrest in human HONE1 cells assessed as accumulation at S phase at 3 uM after 48 hrs by propidium iodide staining based flow cytometry (reference value: 44.7%); format: functional
HONE1 cell line [18] = assay: Cell cycle arrest in human HONE1 cells assessed as accumulation at S phase at 20 uM after 48 hrs by propidium iodide staining based flow cytometry (reference value: 44.7%); format: functional
HONE1 cell line [19] = assay: Cell cycle arrest in human HONE1 cells assessed as accumulation at S phase at 5 uM after 48 hrs by propidium iodide staining based flow cytometry (reference value: 44.7%); format: functional
HONE1 cell line [20] = assay: Cell cycle arrest in human HONE1 cells assessed as accumulation at G2/M phase at 10 uM after 48 hrs by propidium iodide staining based flow cytometry (reference value: 0.3%); format: functional
HONE1 cell line [21] = assay: Cell cycle arrest in human HONE1 cells assessed as accumulation at S phase at 10 uM after 48 hrs by propidium iodide staining based flow cytometry (reference value: 44.7%); format: functional
HONE1 cell line [22] = assay: Induction of apoptosis in human HONE1 cells assessed as early apoptotic cells at 3 uM after 48 hrs by Annexin V-FITC/propidium iodide staining based flow cytometry (reference value: 3.24%); format: functional
HONE1 cell line [23] = assay: Cell cycle arrest in human HONE1 cells assessed as accumulation at G2/M phase at 3 uM after 48 hrs by propidium iodide staining based flow cytometry (reference value: 0.3%); format: functional
HONE1 cell line [24] = assay: Cell cycle arrest in human HONE1 cells assessed as accumulation at G0/G1 phase at 5 uM after 48 hrs by propidium iodide staining based flow cytometry (reference value: 55%); format: functional
HONE1 cell line [25] = assay: Induction of apoptosis in human HONE1 cells assessed as early apoptotic cells at 1 uM after 48 hrs by Annexin V-FITC/propidium iodide staining based flow cytometry (reference value: 3.24%); format: functional
HONE1 cell line [26] = assay: Induction of apoptosis in human HONE1 cells assessed as live cells at 20 uM after 48 hrs by Annexin V-FITC/propidium iodide staining based flow cytometry (reference value: 96.16%); format: functional
HONE1 cell line [27] = assay: Induction of apoptosis in human HONE1 cells assessed as early apoptotic cells at 20 uM after 48 hrs by Annexin V-FITC/propidium iodide staining based flow cytometry (reference value: 3.24%); format: functional
HONE1 cell line [28] = assay: Induction of apoptosis in human HONE1 cells assessed as late apoptotic cells at 5 uM after 48 hrs by Annexin V-FITC/propidium iodide staining based flow cytometry (reference value: 0.37%); format: functional
HONE1 cell line [29] = assay: Induction of apoptosis in human HONE1 cells assessed as late apoptotic cells at 3 uM after 48 hrs by Annexin V-FITC/propidium iodide staining based flow cytometry (reference value: 0.37%); format: functional
HONE1 cell line [30] = assay: Induction of apoptosis in human HONE1 cells assessed as necrotic cells at 5 uM after 48 hrs by Annexin V-FITC/propidium iodide staining based flow cytometry (reference value: 0.23%); format: functional
HONE1 cell line [31] = assay: Induction of apoptosis in human HONE1 cells assessed as early apoptotic cells at 5 uM after 48 hrs by Annexin V-FITC/propidium iodide staining based flow cytometry (reference value: 3.24%); format: functional
HONE1 cell line [32] = assay: Induction of apoptosis in human HONE1 cells assessed as late apoptotic cells at 1 uM after 48 hrs by Annexin V-FITC/propidium iodide staining based flow cytometry (reference value: 0.37%); format: functional
HONE1 cell line [33] = assay: Induction of apoptosis in human HONE1 cells assessed as live cells at 3 uM after 48 hrs by Annexin V-FITC/propidium iodide staining based flow cytometry (reference value: 96.16%); format: functional

Compound: C=C1C(=O)O[C@@H]2[C@@H]3[C@@]4(C=C[C@@]3(C)[C@]3(C4)C(=O)O[C@@H]4[C@H]5C(C)=CC[C@H]5[C@](C)(O)C[C@H](OC(C)=O)[C@H]43)[C@](C)(O)CC[C@@H]12
- IC50 (SUNE1): > 10 µM
- IC50 (HONE1 cell line [1]): > 10 µM
- IC50 (CNE-2): > 10 µM
- IC50 (HT-29): > 10 µM
- IC50 (CNE): > 10 µM

Compound: C=C1C(=O)O[C@@H]2[C@@H]3[C@@]4(C=C[C@@]3(C)[C@]3(C4)C(=O)O[C@@H]4[C@H]5C(C)=CC[C@H]5[C@](C)(O)C[C@H](OC(=O)/C(C)=C/C)[C@H]43)[C@](C)(O)CC[C@@H]12
- IC50 (SUNE1): > 10 µM
- IC50 (HONE1 cell line [1]): > 10 µM
- IC50 (CNE-2): > 10 µM
- IC50 (HT-29): > 10 µM
- IC50 (CNE): > 10 µM

Compound: C=C1C(=O)O[C@@H]2[C@H]3C(C)=CC[C@H]3[C@](C)(O)C[C@H](OC(=O)/C(C)=C/C)[C@@H]12
- IC50 (SUNE1): 3 µM
- IC50 (HONE1 cell line [1]): 6.5 µM
- IC50 (CNE-2): > 10 µM
- IC50 (HT-29): > 10 µM
- IC50 (CNE): 7.9 µM

Compound: C=C1C(=O)O[C@H]2[C@H]1[C@@H](O)C[C@@](C)(O)[C@]13C=C[C@](C)([C@H]21)[C@]1(C3)C(=O)O[C@@H]2[C@H]3C(C)=CC[C@H]3[C@](C)(O)C[C@H](OC(=O)/C(C)=C\C)[C@H]21
- IC50 (SUNE1): > 10 µM
- IC50 (HONE1 cell line [1]): > 10 µM
- IC50 (CNE-2): > 10 µM
- IC50 (HT-29): > 10 µM
- IC50 (CNE): > 10 µM

Compound: C/C=C(\C)C(=O)O[C@H]1C[C@@](C)(O)[C@@H]2CC(=O)C(C)=C2[C@H]2OC(=O)[C@@H](C)[C@H]12
- IC50 (SUNE1): > 10 µM
- IC50 (HONE1 cell line [1]): > 10 µM
- IC50 (CNE-2): > 10 µM
- IC50 (HT-29): > 10 µM
- IC50 (CNE): > 10 µM

Compound: C=C1C(=O)O[C@H]2[C@H]1[C@@H](OC(=O)/C(C)=C/C)C[C@@](C)(O)[C@]13C=C[C@](C)([C@H]21)[C@]1(C3)C(=O)O[C@@H]2[C@H]3C(C)=CC[C@H]3[C@](C)(O)C[C@H](OC(=O)/C(C)=C/C)[C@H]21
- IC50 (SUNE1): 4.3 µM
- Activity (HONE1 cell line [2]): 23.45%
- Activity (HONE1 cell line [3]): 65.22%
- Activity (HONE1 cell line [4]): 0.79%
- Activity (HONE1 cell line [5]): 40.89%
- Activity (HONE1 cell line [6]): 10.54%
- Activity (HONE1 cell line [7]): 96.45%
- IC50 (HONE1 cell line [1]): 3.5 µM
- Activity (HONE1 cell line [8]): 14.01%
- Activity (HONE1 cell line [9]): 27.85%
- Activity (HONE1 cell line [10]): 81.86%
- Activity (HONE1 cell line [11]): 7.52%
- Activity (HONE1 cell line [12]): 44.75%
- IC50 (CNE-2): 6 µM
- Activity (HONE1 cell line [13]): 6.08%
- Activity (HONE1 cell line [14]): 0.16%
- Activity (HONE1 cell line [15]): 38.22%
- IC50 (HT-29): 9.6 µM
- Activity (HONE1 cell line [16]): 0.21%
- Activity (HONE1 cell line [17]): 49.32%
- Activity (HONE1 cell line [18]): 47.77%
- Activity (HONE1 cell line [19]): 42.25%
- Activity (HONE1 cell line [20]): 16.52%
- Activity (HONE1 cell line [21]): 42.59%
- Activity (HONE1 cell line [22]): 3.01%
- Activity (HONE1 cell line [23]): 5.93%
- Activity (HONE1 cell line [24]): 50.22%
- Activity (HONE1 cell line [25]): 2.2%
- Activity (HONE1 cell line [26]): 56.74%
- Activity (HONE1 cell line [27]): 9.33%
- Activity (HONE1 cell line [28]): 2.61%
- Activity (HONE1 cell line [29]): 0.45%
- Activity (HONE1 cell line [30]): 0.53%
- Activity (HONE1 cell line [31]): 15%
- Activity (HONE1 cell line [32]): 1.14%
- IC50 (CNE): 4.6 µM
- Activity (HONE1 cell line [33]): 96.38%

Compound: C/C=C(/C)C(=O)O[C@H]1C[C@@](C)(O)[C@@H]2CC(=O)C(C)=C2[C@H]2OC(=O)[C@@H](C)[C@H]12
- IC50 (SUNE1): > 10 µM
- IC50 (HONE1 cell line [1]): > 10 µM
- IC50 (CNE-2): > 10 µM
- IC50 (HT-29): > 10 µM
- IC50 (CNE): > 10 µM

Compound: CC1=CC[C@@H]2[C@H]1[C@H]1OC(=O)[C@@H](C)[C@@H]1[C@H](O)C[C@@]2(C)O
- IC50 (SUNE1): > 10 µM
- IC50 (HONE1 cell line [1]): > 10 µM
- IC50 (CNE-2): > 10 µM
- IC50 (HT-29): > 10 µM
- IC50 (CNE): > 10 µM

Source: ChEMBL document CHEMBL4330168, “Monomeric and Dimeric Cytotoxic Guaianolide-Type Sesquiterpenoids from the Aerial Parts of Chrysanthemum indicum” (J Nat Prod, 2019)
